Most compounds without a hit are left out; they make up all but 5.2% or so of the library.
ALR inh – inhibitors of human sulfhydryl oxidase ALR; P55789; purified ALR, DTT oxidation, H2O2 HRP-luminol luminescence; inhibition, % (concentration not given with the values); 290,000 tested, 3.8% active; AID 485317;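 active means mean replicate inhibition above about 79%, with every replicate also reaching it, limit read from the data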
Target sequence (P55789 whole entry, looked up): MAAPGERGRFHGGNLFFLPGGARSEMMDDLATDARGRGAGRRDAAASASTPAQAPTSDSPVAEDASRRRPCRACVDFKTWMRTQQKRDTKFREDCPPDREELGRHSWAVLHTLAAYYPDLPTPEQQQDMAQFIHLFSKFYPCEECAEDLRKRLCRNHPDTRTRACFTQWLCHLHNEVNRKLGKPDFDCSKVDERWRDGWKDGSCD
EBNA-1 inh – blocks EBNA-1 binding to DNA; EBNA-1 DNA binding, fluorescence polarization; inhibition, % at 14.8 µM; 300,000 tested, 0.34% active; in the data active means inhibition above about 28%
PfM18AAP inh – PfM18AAP enzyme inhibition | inhibition, % at 7.35 µM | 290,000 tested, 1.2% active | recombinant PfM18AAP, H-Glu-NHMec fluorogenic cleavage | AID 1822;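 active means inhibition above the campaign mean inhibition over all tested compounds plus 3 SD, cut at about 28% in these data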;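 further: 0% = plate median of test compound wells and 100% = 2 mM ZnCl2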
HCV core dimer – HCV core protein dimerization inhibition; TR-FRET GST/Flag-core106 dimerization, 1536-well; inhibition, % at 5 µM; 300,000 tested, 0.33% active; AID 1899;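 active means inhibition above the mean of all tested compounds plus 3 SD, set per screening campaign, cut at about 45% in these data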
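test system = GST/Flag-tagged HCV core106 proteins | probe or stimulus = Eu donor and XL665 acceptor anti-tag antibodies | times = compound-protein-antibody incubation 4 h at 22.5 °C | signal = TR-FRET, excitation 340 nm, emission 617 and 671 nm | measure = percent inhibition of core106 dimerization signal | controls = wells lacking GST-core106 and wells with excess unlabelled core106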
ZTA counter – counter-screen for EBNA-1 inhibitors: inhibitors of Epstein-Barr virus ZTA; P03206; ZTA-DNA binding, fluorescence polarization; inhibition, % at 11 µM; 320,000 tested, 0.15% active; AID 2234; in the data active means inhibition above about 33%
Target sequence (P03206 whole entry, looked up): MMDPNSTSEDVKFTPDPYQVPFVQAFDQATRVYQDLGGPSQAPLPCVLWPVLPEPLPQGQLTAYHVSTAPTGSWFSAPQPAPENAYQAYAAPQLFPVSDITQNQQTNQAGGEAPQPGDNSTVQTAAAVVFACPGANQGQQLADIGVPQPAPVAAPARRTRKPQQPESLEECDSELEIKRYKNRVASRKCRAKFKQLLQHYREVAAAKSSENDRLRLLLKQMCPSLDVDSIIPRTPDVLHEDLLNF
NS3 helicase inh – HCV NS3 helicase inhibition. NS3 helicase DNA unwinding, Cy5 molecular beacon fluorescence. inhibition, % at 10.9 µM. 290,000 tested, 0.56% active;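 active means inhibition above the mean of all tested compounds plus 3 SD, set per campaign, cut at about 35% in these data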;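 further: 0% = DMSO wells and 100% = thioflavine S control wells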
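Assay system: hepatitis C virus NS3 helicase domain fragment enzyme. Also added: annealed dual-labelled DNA beacon duplex, ATP-started. Timing: 1 h reaction at 25 °C, ATP-initiated. Technique: Cy5 fluorescence at 0 and 60 min, beacon hairpin quenching. Evaluation: % inhibition of unwinding. Replication: one well per compound.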
Active calls of the source: *; / = no result shown.

SMILES	ALR inh	EBNA-1 inh	PfM18AAP inh	HCV core dimer	ZTA counter	NS3 helicase inh
CCC1CCc2sc(C(=O)OCC(=O)N(CCOC)c3c(N)n(Cc4ccccc4)c(=O)[nH]c3=O)cc2C1 (centres undefined)	-16.1	16.2	/	7.8	0.4	/
COc1ccccc1N1CCN(S(=O)(=O)CCNC(=O)CC2CCCCC2)CC1	5.4	0.6	/	-4.6	1.0	/
COc1ccc(N2CCN(C(=O)C3(C)CC3(Cl)Cl)CC2)cc1 (centres undefined)	99.2*	1.0	8.6	5.2	4.5	-3.2
O=C(NCSc1ccnc(SCNC(=O)c2ccccc2)n1)c1ccccc1	19.8	2.4	38.5*	2.0	-3.8	16.1
CN(C)c1cccc(C(=O)Nc2ccc(N3CCOCC3)cc2)c1	90.6*	8.2	-2.6	-10.2	12.9	1.7
O=C(N/N=C1/CCSC1)c1cc(Br)ccc1O	92.7*	0.4	23.6	1.1	-3.9	21.2
COc1ccc(NC2CCCN(C(=O)CCN3CCCO3)C2)cc1 (centres undefined)	95.7*	-6.5	8.8	3.9	-7.1	-0.7
Cc1cccc(NC(=O)CSCC(=O)N=c2sccn2C)c1	43.9	-3.6	/	0.4	2.6	/
O=C(CSc1ccccc1C(=O)N1CCN(c2ccc([N+](=O)[O-])cc2)CC1)N1CCCC1	10.6	/	/	/	/	/
Cc1ccc(N2C(=O)C3CC(c4ccccc4)=C4C5C=CC(C6C(=O)N(c7ccc(C)cc7C)C(=O)C56)C4C3C2=O)c(C)c1 (centres undefined)	-9.8	7.6	-7.1	52.3*	-6.4	-8.6
Cc1ccc(C(=O)Sc2cccccc2=O)cc1	99.4*	-7.4	1.5	11.3	-14.0	25.2
O=S1(=O)NC(=NC2CCCCCC2)c2ccccc21	89.2*	-12.9	4.5	-3.1	6.9	0.6
CCCCN1C(=O)C(=O)N(CC(=O)c2cc(C)n(-c3cc(C)on3)c2C)C1=O	-5.0	/	/	/	-0.9	/
CC(C)(O)c1[nH]c2ccc(C#N)cc2c1C(C)(C)O	-0.3	6.7	6.8	11.2	4.8	26.6
Cc1sc(/N=C/c2ccccc2O)c(C#N)c1C	5.1	0.0	36.5*	8.8	-8.1	3.7
S=c1nc(-c2ccccc2)n(Cc2cccnc2)c2c1CCCC2	94.2*	4.2	0.5	7.2	-4.7	-13.2
Cc1ccc(NCc2nnc3n2CCCCC3)c(C)c1	98.7*	5.9	6.8	-8.4	-11.1	-0.8
CCC(Cc1ccccc1)NC(=O)CCNS(=O)(=O)c1cc(Br)cnc1N (centres undefined)	-5.1	10.1	1.2	0.5	2.8	-7.6
Cc1cc(NS(=O)(=O)c2ccccc2)c(C)c(Cl)c1O	99.9*	-9.4	/	-2.4	-9.1	/
COc1cccc(C(=O)N[C@@H](C)C(=O)N2CCC3(CC2)NCCc2[nH]cnc23)c1	-1.9	-9.4	-13.6	0.0	-5.7	-1.0
N#C/C(=C\c1cn(CCOc2ccccc2)c2ccccc12)C(=O)NCc1cccs1	/	37.0*	1.2	9.3	-5.2	0.8
CCCCCCc1ccc(N2C[C@H](Cc3ccccc3)[C@@H](CC(=O)Nc3ccccc3)C2=O)cc1	-2.5	6.3	0.7	2.6	10.2	3.4
CCCc1nc(SCC(=O)Nc2nc3c(s2)CCCC3)c2ccccc2n1	98.6*	2.8	6.4	7.6	3.3	14.4
CCC(c1nnnn1CCOC)N(Cc1cc2cc(C)c(C)cc2[nH]c1=O)CC1CCCO1 (centres undefined)	99.1*	0.8	13.6	-2.8	-17.3	-8.2
COc1ccc2nc(/N=C/c3c(C)[nH]n(-c4ccc(C)cc4)c3=O)sc2c1	-15.8	-0.7	4.0	-0.6	-12.6	6.3
SMILES	ALR inh	EBNA-1 inh	PfM18AAP inh	HCV core dimer	ZTA counter	NS3 helicase inh
COc1ccc(-n2nnnc2S(=O)(=O)CC(=O)N2CCCCC2)cc1	97.7*	1.6	-26.4	4.0	3.1	-11.7
CC(=O)Nc1ccccc1O	/	3.8	0.7	-0.3	1.8	5.8
O=C(CN1C(=O)NC(c2ccccc2)(c2ccccc2)C1=O)NCC(=O)Nc1ccc(F)cc1	-2.4	/	/	/	-3.5	/
COc1ccc(S(=O)(=O)NCC2CC3C=CC2C3)cc1OC (centres undefined)	3.8	-13.7	-1.0	0.8	6.1	-1.5
O=C1CSC(=S)N1/N=C/c1ccc(O)c(O)c1O	/	-3.1	68.2*	5.3	10.6	35.1
O=C(Nc1ccncc1)Nc1cc(Cl)ccc1Cl	-25.8	/	0.3	/	/	-11.3
O=C(NN1C(=O)/C(=C/c2cccs2)SC1=S)c1ccccc1	-0.7	4.9	4.9	-6.0	-7.8	12.2
NC(=O)c1cc2ccncc2c2ccccc12	-5.2	-3.2	-1.4	-5.2	-1.6	-5.1
N#CC1(C#N)CC(C=O)=C(N)C1(C#N)CC(=O)C12CC3CC(CC(C3)C1)C2 (centres undefined)	96.3*	-2.1	8.3	1.5	2.6	12.7
O=C(CC(NCCc1ccccc1)C(=O)O)Nc1ccc(O)cc1 (centres undefined)	91.2*	-3.3	1.0	-3.4	1.6	0.4
Cc1ccc(O)c(NC(=S)NC(=O)c2ccccc2Cl)c1	97.3*	-16.8	9.8	1.2	2.8	-2.2
O=C(c1ccccc1)N(Nc1ccccc1)c1ccccc1	76.1*	-8.8	1.6	-4.4	-1.0	-13.6
Cc1cc2[nH]c(=O)c(=O)[nH]c2cc1S(=O)(=O)Nc1cccc(C)c1C	0.6	-13.2	7.7	-1.8	-4.9	12.8
O=C(c1ccccc1)c1ccc2cc(O)ccc2c1	99.5*	-1.6	6.3	9.7	4.0	-5.1
Cc1ccc(C)c(NS(=O)(=O)c2ccc3c(c2)Cc2cc(S(=O)(=O)Nc4cc(C)ccc4C)ccc2-3)c1	9.1	16.8	-7.3	22.2	16.1	2.1
Cc1cc(C)c2cc(CN(Cc3ccco3)C(=S)NCC3CCCO3)c(=O)[nH]c2c1 (centres undefined)	96.2*	-6.8	-9.4	9.8	-33.3	-0.7
CCn1cc(C(=O)N[C@H](C(=O)NCCO)C(C)C)c(=O)c2cc3c(cc21)OCO3	/	3.7	-2.4	0.9	5.7	-6.4
OCCNc1nc(Nc2cccc(O)c2)nc2ccccc12	95.1*	-1.6	2.8	-0.7	1.9	-4.2
Cc1c(OC(C)C(=O)NCCCn2ccnc2)ccc2c3c(c(=O)oc12)CCC3 (centres undefined)	2.6	-0.3	3.3	-0.8	2.4	-1.4
CCC(=O)Nc1ccc(SC#N)cc1C	98.4*	1.0	7.9	-12.6	4.2	15.3
NC(=O)SCC(=O)Nc1ccccc1C(=O)O	93.6*	-1.3	4.9	4.1	2.2	10.4
O=C(OCN1C(=O)c2ccccc2C1=O)c1cccc(OC(F)F)c1	-2.0	8.1	-1.2	3.1	13.9	-2.7

Screens: PubChem, several laboratories
